Screens deposited in PubChem by several laboratories.
Most compounds without a hit are left out; they make up all but 5.4% or so of the library.
HePTP inh: inhibitors of human HePTP phosphatase, primary screen, biochemical, absorbance, leukemia target; actives 0.64% (n = 110,000); recombinant HePTP phosphatase activity, OD absorbance; inhibition, % at 20 µM; Tyrosine-protein phosphatase non-receptor type 7 (Homo sapiens), P35236; in the data active = inhibition above about 50%
Target sequence (P35236 whole entry, looked up): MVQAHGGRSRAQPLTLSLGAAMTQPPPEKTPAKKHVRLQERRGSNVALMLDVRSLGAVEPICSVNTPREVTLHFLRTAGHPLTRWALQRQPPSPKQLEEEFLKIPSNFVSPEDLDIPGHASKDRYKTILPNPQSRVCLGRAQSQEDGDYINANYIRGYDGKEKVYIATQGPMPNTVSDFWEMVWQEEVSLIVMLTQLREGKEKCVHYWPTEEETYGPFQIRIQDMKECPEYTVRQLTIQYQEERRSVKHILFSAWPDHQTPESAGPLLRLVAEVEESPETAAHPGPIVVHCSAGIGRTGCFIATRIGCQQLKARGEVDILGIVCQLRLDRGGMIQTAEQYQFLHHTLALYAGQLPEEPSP
E coli WT exp: growth inhibitors of wild-type E. coli, primary screen, strain BW25113, expanded library, OD600. OD600 absorbance. growth inhibition, % at 100 µM. actives 0.15% (n = 98,000). AID 710, 2007;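 active = growth inhibition above about 50% at one test dose, limit read from the data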;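 also: growth measured after 20 h incubation at 37 °C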
PostGolgi ctrl: growth inhibition of yeast control strain, primary screen, counter-screen for post-Golgi transport modulator project; efflux-deficient yeast background strain, growth absorbance A615, 16 h; actives 5% (n = 98,000); AID 738, 2007; inhibition, % at 10 µM
PostGolgi yeast: phenotypic screen on post-Golgi transport, primary screen; post-Golgi transport phenotypic cell assay; inhibition, % at 10 µM; actives 0.9% (n = 98,000);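 also: yeast cells grown in 1536-well plates; yeast grown about 18 h at 30C before absorbance read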
tolC growth inh: growth inhibitors of E. coli tolC mutant, primary screen, strain BW25113 ΔtolC::kan, 384-well; OD615; growth inhibition, % at 10 µM (by protocol); actives 2.2% (n = 65,000);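 active = growth inhibition at or above a cutoff equal to the mean over every tested compound plus 3 SD, cut at about 60% in these data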;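 also: growth measured after 20 h incubation at 37 °C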
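Test system: tolC-deleted E. coli BW25113; medium: LB with kanamycin 50 µg/mL; compound: single-point testing at 10 µM; incubation: 20 h compound exposure of bacteria at 37 °C; signal: OD at 615 nm; evaluation: growth inhibition in percent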
PLAP act: PLAP enzyme activators, biochemical, luminescence, HTS; AID 696, 2007; activation fold at 20 µM; purified PLAP enzyme, luminescent substrate read-out; hits give high values; Alkaline phosphatase, placental type (Homo sapiens), P05187; actives 1.2% (n = 96,000); in the data active = activation fold above about 2
Hits are given with their value; - = inactive; . = no result given. Rule as the data show it, unless noted: active = inhibition above about 30%; inactive = the rest.

SMILES	HePTP inh	E coli WT exp	PostGolgi ctrl	PostGolgi yeast	tolC growth inh	PLAP act
Cc1ccc2nc(-c3ccc(OCC(=O)N/N=C/c4ccc([N+](=O)[O-])o4)cc3)cc(-c3ccccc3)c2c1	-	.	.	.	.	.
Cc1cc(C)n(-c2nc3ccccc3nc2N2CCOCC2)n1	-	.	.	.	-	.
COc1ccc(-c2c(C)nn(-c3ccccc3)c2N)cc1	.	-	38	-	.	-
COc1ccc(OC)c(C2c3c(-c4ccccc4)n[nH]c3C(=O)N2c2ccccc2)c1 (stereo unspecified)	-	.	.	.	.	.
CC(C)CCNC(=O)c1ccc2c(c1)ncn2C1CCCCC1	.	-	-	-	.	-
CCc1ccc(Nc2nc(N)nc(CSc3nnnn3-c3ccccc3)n2)cc1	-	-	37	-	-	-
O=C(Nc1ccccc1)c1ccccc1NS(=O)(=O)c1ccc(Cl)s1	.	-	44	-	.	.
CCOC(=O)c1cn(CC(=O)Nc2ccccc2C(=O)OCC)nn1	-	-	-	-	-	-
Cc1ccc2[nH]c(=O)c(CN(CC3CCCO3)S(=O)(=O)c3c(C)ccc4nsnc34)cc2c1 (stereo unspecified)	-	-	32	-	-	-
O=C(COC(=O)c1ccc2c(c1)OCCO2)Nc1cc(Cl)ccc1Cl	.	-	-	-	.	-
COc1ccc(NC(=O)C(=O)N/N=C/c2cc(C)n(-c3cccc(Cl)c3Cl)c2C)c(OC)c1	.	-	-	-	.	2
Cc1ccc(C)n1CCN1CCN(CC(=O)Nc2ccc(S(N)(=O)=O)cc2)CC1	-	-	37	-	-	-
O=C(NCc1ccco1)c1ccc(Cn2c(=O)c3ccccc3n(Cc3cccc(Cl)c3)c2=O)cc1	.	-	-	-	.	-
COc1ccc(N2CCN(CCNC(=O)CCS(=O)(=O)c3cccc4nsnc34)CC2)cc1	-	.	.	.	-	.
Cc1cc(C)c(S(C)(=O)=O)c(S(=O)(=O)c2ccc(Cl)cc2)n1	.	-	-	-	.	-
CC(C)CC(c1nnnn1CC1CCCO1)N1CCN(c2cccc(Cl)c2)CC1 (stereo unspecified)	-	-	33.7	-	-	.
Cc1cc(C)n(-c2nc(Nc3ccccc3C(F)(F)F)nc(-n3nc(C)cc3C)n2)n1	-	.	.	.	.	.
Cc1cc(Br)cc2c(C(=O)Nc3c(C)n(C)n(-c4ccccc4)c3=O)cc(-c3cccs3)nc12	.	-	39	-	.	-
CC(C)N=C1NS(=O)(=O)c2cc([N+](=O)[O-])ccc21	-	.	.	.	.	.
NC(=O)C1CCN(Cc2nc3cc(Cl)ccc3c(=O)[nH]2)CC1	.	-	-	-	.	2
CCOC(=O)c1ccc(N2NC(=O)/C(=C/c3ccc4c(c3)OCO4)C2=O)cc1	100	.	.	.	.	.
CCc1ccc(/C=C2\C(=O)NN(c3ccccc3)C2=O)cc1	-	.	.	.	.	.
Cc1ccc(-n2c(C)cc(C(=O)COC(=O)c3c(C)noc3C)c2C)cc1	-	-	-	-	82	-
CCOC(=O)c1[nH]c2ccc(OC)cc2c1NC(=O)CCN1CCc2ccccc2C1	-	-	32	-	-	-
CN(C)CCNC=C(C(=O)Nc1ccc(Cl)cc1Cl)C(=O)Nc1ccc(Cl)cc1Cl	.	-	99.0	39.7	.	-
SMILES	HePTP inh	E coli WT exp	PostGolgi ctrl	PostGolgi yeast	tolC growth inh	PLAP act
CCN(CC)CCCN1C(=O)C(O)=C(C(=O)c2ccco2)C1c1ccc(OC(C)C)cc1 (stereo unspecified)	-	-	43	-	-	-
CCC(=O)Nc1c(C#N)c2nc3ccccc3nc2n1C1CCCCC1	-	-	37	-	-	-
Cc1noc(NS(=O)(=O)c2ccc(NC(=O)CSc3nc4ccccc4[nH]3)cc2)c1C	-	-	37.0	-	-	-
CCCCOC(=O)CSc1nnc(-c2ccc(Cl)cc2Cl)o1	-	-	-	-	73	-
CC(C)C(OC(=O)c1cc2occc2n1C)C(=O)NCc1ccc2c(c1)OCO2 (stereo unspecified)	-	-	48	-	-	-
COc1ccc2c(c1)CCc1c(C(=O)Nc3c(C)nn(Cc4ccccc4)c3C)noc1-2	.	-	-	-	.	-
CC(C)Cn1c(N)c(C(=O)NCCN2CCOCC2)c2nc3ccccc3nc21	-	-	-	-	-	-
CCCCOC(=O)CSC1=C(C#N)C(c2cccc3ccccc23)CC(=O)N1 (stereo unspecified)	-	.	.	.	.	.
CC1CC(=O)Nc2ccccc2N1S(=O)(=O)c1ccccc1 (stereo unspecified)	.	-	-	-	.	-
